Laboratory results taken from ChEMBL document CHEMBL1152300, “Ligand specificity of constitutive androstane receptor as probed by induced-fit docking and mutagenesis” (J Med Chem, 2008).

Experiments:
[1] = molecular target: T1, Nuclear receptor subfamily 1 group I member 3 (Mus musculus, UniProt O35627); experiment: Activation of wild type mouse CAR expressed in HEK293 cells at 10 uM by mammalian one-hybrid assay; conditions: hek293, 10 µM
T1 sequence (O35627 whole entry): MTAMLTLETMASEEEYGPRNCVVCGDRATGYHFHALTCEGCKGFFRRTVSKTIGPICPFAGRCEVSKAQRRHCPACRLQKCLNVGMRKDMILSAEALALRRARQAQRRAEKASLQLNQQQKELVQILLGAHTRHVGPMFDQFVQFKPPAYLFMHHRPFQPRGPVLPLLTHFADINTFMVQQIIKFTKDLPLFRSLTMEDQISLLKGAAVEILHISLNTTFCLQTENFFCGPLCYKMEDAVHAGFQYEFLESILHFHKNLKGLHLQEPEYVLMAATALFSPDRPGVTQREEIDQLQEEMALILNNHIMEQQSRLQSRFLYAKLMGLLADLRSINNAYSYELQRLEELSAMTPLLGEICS

[2] = molecular target: Nuclear receptor subfamily 1 group I member 3 (Mus musculus, UniProt O35627, I252L); experiment: Activation of mouse CAR I252L mutant expressed in HEK293 cells at 1 uM by mammalian one-hybrid assay; assay type: cell-based; conditions: hek293, 1 µM
Nuclear receptor subfamily 1 group I member 3 (Mus musculus, UniProt O35627, I252L), sequence (O35627 whole entry I252L, the tested form may be a part): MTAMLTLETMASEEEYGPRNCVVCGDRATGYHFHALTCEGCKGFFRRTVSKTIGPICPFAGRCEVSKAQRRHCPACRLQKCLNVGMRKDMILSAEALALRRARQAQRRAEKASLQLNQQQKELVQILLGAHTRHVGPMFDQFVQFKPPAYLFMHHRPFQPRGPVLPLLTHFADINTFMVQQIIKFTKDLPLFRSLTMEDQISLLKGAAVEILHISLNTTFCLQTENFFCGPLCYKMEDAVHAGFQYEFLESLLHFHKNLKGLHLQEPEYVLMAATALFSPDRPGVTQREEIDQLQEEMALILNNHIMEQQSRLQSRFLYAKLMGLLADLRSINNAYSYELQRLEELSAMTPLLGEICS
Method in brief: (§1)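 GAL4 DBD fused to mouse CAR LBD (residues 118-358), wild type or point mutant, cotransfected with UASx4-tk-luc reporter and pCMVβ into HEK293 cells. Cells cultured with DMSO (0.1% v/v) or compound (final 1, 2 or 10 µM). Lysed 24 h post-transfection. Luciferase normalized to β-galactosidase, expressed relative to empty GAL4 vector (=1.0). Mean ± SD, three independent experiments.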

[3] = molecular target: T2, Nuclear receptor subfamily 1 group I member 3 (Mus musculus, UniProt O35627, T350M); experiment: Decrease in mouse CAR T350M mutant activation expressed in HEK293 cells at 1 uM by mammalian one-hybrid assay; assay type: cell-based; conditions: read-out: Activity
T2 sequence (O35627 whole entry T350M): as the sequence (O35627 whole entry I252L, the tested form may be a part) above, with L252I, T350M counted along it
Method in brief: as §1

[4] = molecular target: T3, Nuclear receptor subfamily 1 group I member 3 (Mus musculus, UniProt O35627, N175A); experiment: Decrease in steroid receptor co-activator 1 binding to mouse CAR N175A mutant […] at 1 uM by yeast two-hybrid assay; assay type: cell-based; conditions: read-out: Activity
T3 sequence (O35627 whole entry N175A, the tested form may be a part): as the sequence (O35627 whole entry I252L, the tested form may be a part) above, with N175A, L252I counted along it
Method in brief: (§2)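 Yeast expressing wild-type or mutant mouse CAR LBD plus SRC-1, selected on SD plates lacking leucine and tryptophan. Pooled colonies treated with DMSO or compound for 3.5 h. β-Galactosidase activity normalized to cell density. Reference is wild-type CAR + SRC-1 with DMSO (=100). Mean ± SD of two independent determinations, each in triplicate.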

[5] = molecular target: T4, Nuclear receptor subfamily 1 group I member 3 (Mus musculus, UniProt O35627, H213A); experiment: Effect on steroid receptor co-activator 1 binding to mouse CAR H213A mutant […] at 1 uM by yeast two-hybrid assay; assay type: cell-based; conditions: read-out: Activity
T4 sequence (O35627 whole entry H213A): as the sequence (O35627 whole entry I252L, the tested form may be a part) above, with H213A, L252I counted along it
Method in brief: as §2

[6] = molecular target: T5, Nuclear receptor subfamily 1 group I member 3 (Mus musculus, UniProt O35627, L212A); experiment: Effect on steroid receptor co-activator 1 binding to mouse CAR L212A mutant […] at 1 uM by yeast two-hybrid assay; assay type: cell-based; conditions: read-out: Activity
T5 sequence (O35627 whole entry L212A): as the sequence (O35627 whole entry I252L, the tested form may be a part) above, with L212A, L252I counted along it
Method in brief: as §2

[7] = molecular target: T6, Nuclear receptor subfamily 1 group I member 3 (Mus musculus, UniProt O35627, S251L); experiment: Effect on steroid receptor co-activator 1 binding to mouse CAR S251L mutant […] at 1 uM by yeast two-hybrid assay; assay type: cell-based; conditions: read-out: Activity
T6 sequence (O35627 whole entry S251L, the tested form may be a part): as the sequence (O35627 whole entry I252L, the tested form may be a part) above, with S251L, L252I counted along it
Method in brief: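 Yeast two-hybrid assay. Yeast co-expressing wild-type or mutant mouse CAR LBD and the SRC-1 partner were selected on SD plates lacking leucine and tryptophan. Random colonies were pooled and amplified, then treated with DMSO or test chemical for 3.5 h. β-galactosidase activity was normalized to cell density and set relative to wild-type mCAR + SRC-1 with DMSO (=100). Mean ± standard deviation of two determinations, each in triplicate.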

[8] = molecular target: T7, Nuclear receptor subfamily 1 group I member 3 (Mus musculus, UniProt O35627, Y336A); experiment: Effect on nuclear co-repressor receptor binding to mouse CAR Y336A mutant […] at 1 uM by yeast two-hybrid assay; assay type: cell-based; conditions: read-out: Activity
T7 sequence (O35627 whole entry Y336A): as the sequence (O35627 whole entry I252L, the tested form may be a part) above, with L252I, Y336A counted along it
Method in brief: as §2, with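 “NCoR,” for “SRC-1,”, “10 µM androstenol” for “wild-type CAR + SRC-1 with DMSO”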

[9] = molecular target: Nuclear receptor subfamily 1 group I member 3 (Mus musculus, UniProt O35627, L353A); experiment: Effect on nuclear co-repressor receptor binding to mouse CAR L353A mutant […] at 1 uM by yeast two-hybrid assay; assay type: cell-based; conditions: read-out: Activity
Nuclear receptor subfamily 1 group I member 3 (Mus musculus, UniProt O35627, L353A), sequence (O35627 whole entry L353A): as the sequence (O35627 whole entry I252L, the tested form may be a part) above, with L252I, L353A counted along it
Method in brief: as §2, with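 “NCoR,” for “SRC-1,”, “10 µM androstenol” for “wild-type CAR + SRC-1 with DMSO”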

[10] = molecular target: T7, Nuclear receptor subfamily 1 group I member 3; conditions: HEK293, mouse, read-out: Activity
[11] = molecular target: T3, Nuclear receptor subfamily 1 group I member 3; experiment: Decrease in mouse CAR N175A mutant activation expressed in HEK293 cells at 2 uM by mammalian one-hybrid assay; assay type: cell-based; conditions: read-out: Activity
Method in brief: (§3)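 GAL4-DBD fused to mouse CAR LBD (residues 118-358), wild-type or point mutant, cotransfected with UASx4-tk-luc reporter and pCMVβ into HEK293 cells. Cells were exposed to final 1 µM, 2 µM or 10 µM test chemical, or 0.1% v/v DMSO, for 24 h after transfection. Luciferase was normalized to β-galactosidase and set against empty GAL4 vector (=1.0). Mean ± standard deviation, three independent experiments.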

[12] = molecular target: T6, Nuclear receptor subfamily 1 group I member 3; experiment: Decrease in mouse CAR S251L mutant activation expressed in HEK293 cells at 2 uM by mammalian one-hybrid assay; assay type: cell-based; conditions: read-out: Activity
Method in brief: as §3

[13] = molecular target: T2, Nuclear receptor subfamily 1 group I member 3; experiment: Activation of mouse CAR T350M mutant expressed in HEK293 cells at 2 uM by mammalian one-hybrid assay; assay type: cell-based; conditions: hek293, 2 µM
Method in brief: as §3

[14] = molecular target: Nuclear receptor subfamily 1 group I member 3 (Mus musculus, UniProt O35627, F171L); experiment: Effect on steroid receptor co-activator 1 binding to mouse CAR F171L mutant […] at 2 uM by yeast two-hybrid assay; assay type: cell-based; conditions: read-out: Activity
Nuclear receptor subfamily 1 group I member 3 (Mus musculus, UniProt O35627, F171L), sequence (O35627 whole entry F171L, the tested form may be a part): as the sequence (O35627 whole entry I252L, the tested form may be a part) above, with F171L, L252I counted along it
Method in brief: (§4)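 Yeast two-hybrid: yeast expressing wild-type or mutant mouse CAR LBD plus SRC-1 or NCoR, selected on SD medium lacking Leu and Trp. Pooled colonies treated with DMSO or test chemical for 3.5 h. β-Galactosidase normalized to cell density. SRC-1 reference: wild-type + DMSO = 100. NCoR reference: 10 µM androstenol = 100. Mean ± SD, two independent determinations, each in triplicate.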

[15] = molecular target: T3, Nuclear receptor subfamily 1 group I member 3; experiment: Enhancement of steroid receptor co-activator 1 binding to mouse CAR N175A mutant […] at 2 uM by yeast two-hybrid assay; assay type: cell-based
Method in brief: as §4

[16] = molecular target: T5, Nuclear receptor subfamily 1 group I member 3; experiment: Enhancement of steroid receptor co-activator 1 binding to mouse CAR L212A mutant […] at 2 uM by yeast two-hybrid assay; assay type: cell-based
Method in brief: as §4

[17] = molecular target: T4, Nuclear receptor subfamily 1 group I member 3; experiment: Enhancement of nuclear co-repressor receptor binding to mouse CAR H213A mutant […] at 2 uM by yeast two-hybrid assay; assay type: cell-based
Method in brief: as §4

[18] = molecular target: T2, Nuclear receptor subfamily 1 group I member 3; experiment: Decrease in nuclear co-repressor receptor binding to mouse CAR T350M mutant […] at 2 uM by yeast two-hybrid assay; assay type: cell-based; conditions: read-out: Activity
Method in brief: as §4

COc1ccc(C(=O)CCCc2ccccc2)cc1 showed an Activity [1] of 40%.

In the case of Clc1cnc(Oc2ccc(Oc3ncc(Cl)cc3Cl)cc2)c(Cl)c1, the Activity [2] is reported as < 50%, the inhibition at 1 µM [3] is reported as 50% and the inhibition at 1 µM [4] is reported as ≥ 50%. The activity at 1 µM [5] was < 50%, the activity at 1 µM [6] was < 50% and the activity at 1 µM [7] was < 50%. The activity at 1 µM [8] was < 50% and the activity at 1 µM [9] was < 50%.

C[C@]12CC[C@@H](O)C[C@@H]1CC[C@@H]1[C@@H]2CC[C@]2(C)C=CC[C@@H]12 [ANDROSTENOL] was tested, and the inhibition at 10 µM [10] was < 50%.

Clc1ccccc1C(c1ccccc1)(c1ccccc1)n1ccnc1 [CLOTRIMAZOLE] was tested, and the inhibition at 2 µM [11] was 50%, the inhibition at 2 µM [12] was < 50% and the Activity [13] was > 100%. For the same molecule, the activity at 2 µM [14] was ≥ 50%, the Activity [15] was “>= 50%” and the Activity [16] was “>= 50%”. For the same molecule, the Activity [17] was > 150% and the inhibition at 2 µM [18] was ≥ 50%.
